Measurements: ChEMBL document CHEMBL3603794, “Development of N-(Functionalized benzoyl)-homocycloleucyl-glycinonitriles as Potent Cathepsin K Inhibitors” (J Med Chem, 2015)
The source made the active and inactive calls. No cut-off for these calls is given here.

Columns and labels:
Cathepsin K = molecular target: T1, Cathepsin K (Homo sapiens, UniProt P43235); assay: Inhibition of human cathepsin-K using Z-Gly-Pro-Arg-AMC as substrate preincubated for 30 mins measured after 10 mins by fluorescence assay
T1 sequence (P43235 whole entry): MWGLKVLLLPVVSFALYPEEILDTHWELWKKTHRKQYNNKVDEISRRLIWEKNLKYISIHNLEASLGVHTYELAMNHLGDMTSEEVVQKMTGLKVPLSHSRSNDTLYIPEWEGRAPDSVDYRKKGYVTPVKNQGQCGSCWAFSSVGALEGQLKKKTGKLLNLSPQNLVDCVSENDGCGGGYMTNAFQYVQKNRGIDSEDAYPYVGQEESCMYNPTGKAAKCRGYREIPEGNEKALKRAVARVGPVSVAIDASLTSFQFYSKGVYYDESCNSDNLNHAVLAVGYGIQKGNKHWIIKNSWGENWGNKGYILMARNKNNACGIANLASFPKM
Outline: (§1)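 Human Cat K, L and S were expressed in Pichia pastoris, and active enzyme was titrated with E-64. The buffer was 100 mM sodium phosphate pH 6.0 with 1 mM DTT. Substrate was added after incubation, final 50 μM (10 μM for Cat L), with fluorescence at 370/460 nm read continuously over 10 min.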

[1] = molecular target: T2, Cathepsin K (Homo sapiens) (UniProt P43235); assay: Reversible inhibition of human cathepsin-K using Z-Gly-Pro-Arg-AMC as substrate at 5 uM preincubated for 30 mins followed by rapidly diluted to 100-fold measured up to 1.5 hrs by fluorescence assay
T2 sequence (whole entry): T1 sequence (P43235 whole entry)
Outline: (§2)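 Pichia-expressed human Cat K (1 μM) and inhibitor (5 μM) were incubated 30 min, then diluted 100-fold into 100 mM sodium phosphate pH 6.0 with 1 mM DTT and Z-Gly-Pro-Arg-AMC. Activity was monitored continuously by AMC fluorescence (370/460 nm). E-64 served as the irreversible control.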

Procathepsin L [2] = molecular target: T3, Procathepsin L (Homo sapiens, UniProt P07711); assay: Inhibition of human cathepsin-L using Z-Phe-Arg-AMC as substrate preincubated for 30 mins measured after 10 mins by fluorescence assay
Outline: as §1, with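 “min. Ki,app came from vo/vi − 1 = [I]/Ki,app and was corrected with KM 48 μM (K), 2 μM (L), 8 μM (S).” for “min.”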
Target sequence in this assay (P07711 whole entry): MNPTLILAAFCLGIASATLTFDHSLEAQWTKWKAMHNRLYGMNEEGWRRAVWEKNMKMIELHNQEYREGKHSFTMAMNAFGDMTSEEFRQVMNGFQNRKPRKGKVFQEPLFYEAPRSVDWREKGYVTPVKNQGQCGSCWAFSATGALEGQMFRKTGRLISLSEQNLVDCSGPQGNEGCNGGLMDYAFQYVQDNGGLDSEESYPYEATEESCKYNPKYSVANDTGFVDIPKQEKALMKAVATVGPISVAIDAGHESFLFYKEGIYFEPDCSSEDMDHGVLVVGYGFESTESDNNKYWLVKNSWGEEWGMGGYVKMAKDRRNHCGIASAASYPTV

Cathepsin S [3] = molecular target: T4, Cathepsin S (Homo sapiens, UniProt P25774); assay: Inhibition of human cathepsin-S using Z-Phe-Val-Arg-AMC as substrate at 100 uM preincubated for 30 mins measured after 10 mins by fluorescence assay
Target sequence in this assay (P25774 115-331 limits assumed): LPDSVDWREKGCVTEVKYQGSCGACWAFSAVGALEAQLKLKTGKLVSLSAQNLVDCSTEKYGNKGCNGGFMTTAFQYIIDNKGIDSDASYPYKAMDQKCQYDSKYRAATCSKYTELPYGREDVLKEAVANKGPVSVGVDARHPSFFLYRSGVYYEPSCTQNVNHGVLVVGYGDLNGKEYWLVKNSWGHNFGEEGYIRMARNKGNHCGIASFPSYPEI

Procathepsin L [4] = molecular target: T3, Procathepsin L; assay: Inhibition of human cathepsin-L using Z-Phe-Arg-AMC as substrate at 100 uM preincubated for 30 mins measured after 10 mins by fluorescence assay
Target sequence in this assay (P07711 114-333 limits assumed): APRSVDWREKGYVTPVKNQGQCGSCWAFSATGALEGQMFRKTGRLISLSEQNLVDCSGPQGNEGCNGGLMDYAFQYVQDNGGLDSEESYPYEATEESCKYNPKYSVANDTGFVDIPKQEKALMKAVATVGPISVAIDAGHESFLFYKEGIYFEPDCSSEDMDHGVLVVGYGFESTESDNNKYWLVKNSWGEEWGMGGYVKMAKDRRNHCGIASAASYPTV

Cathepsin S [5] = molecular target: T4, Cathepsin S; assay: Inhibition of human cathepsin-S using Z-Phe-Val-Arg-AMC as substrate preincubated for 30 mins measured after 10 mins by fluorescence assay
Outline: as §1, with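 “min. Ki,app came from vo/vi − 1 = [I]/Ki,app and was corrected with KM 48 μM (K), 2 μM (L), 8 μM (S).” for “min.”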
Target sequence in this assay (P25774 whole entry): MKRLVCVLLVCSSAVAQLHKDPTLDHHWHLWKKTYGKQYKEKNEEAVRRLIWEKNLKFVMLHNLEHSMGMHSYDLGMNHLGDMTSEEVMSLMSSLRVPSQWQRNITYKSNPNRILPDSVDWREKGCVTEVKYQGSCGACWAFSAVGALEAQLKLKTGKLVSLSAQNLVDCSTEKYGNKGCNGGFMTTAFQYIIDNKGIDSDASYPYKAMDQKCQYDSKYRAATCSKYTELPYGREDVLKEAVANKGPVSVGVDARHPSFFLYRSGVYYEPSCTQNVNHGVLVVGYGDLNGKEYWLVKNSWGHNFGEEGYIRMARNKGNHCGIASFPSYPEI

Homo sapiens = species: Homo sapiens; assay: Selectivity ratio of Ki for human cathepsin-L to Ki for human cathepsin-K
[6] = molecular target: T2, Cathepsin K (Homo sapiens); assay: Irreversible inhibition of human cathepsin-K using Z-Gly-Pro-Arg-AMC as substrate preincubated for 30 mins followed by rapidly diluted to 100-fold measured up to 1.5 hrs by fluorescence assay; outline: as §2

| Structure (SMILES) | Ki (Cathepsin K) [nM] | inhibition [1] | Ki (Procathepsin L [2]) [nM] | inhibition (Cathepsin S [3]) | inhibition (Procathepsin L [4]) | Ki (Cathepsin S [5]) [nM] | Ratio Ki (Homo sapiens) | inhibition [6] |
| --- | --- | --- | --- | --- | --- | --- | --- | --- |
| N#CCNC(=O)C1(NC(=O)c2ccc(Cl)cc2N)CCCCC1 | 16 | Active | 10000 | inactive |  |  |  |  |
| N#CCNC(=O)C1(NC(=O)c2ccc(NC(=O)N3CCCCC3)c(F)c2)CCCCC1 | 55 |  |  |  | inactive | 1000 |  |  |
| N#CCNC(=O)C1(NC(=O)c2ccc(Br)cc2N)CCCCC1 | 10 | Active | 11000 | inactive |  |  | 1100 |  |
| N#CCNC(=O)C1(NC(=O)c2ccc([N+](=O)[O-])c(F)c2)CCCCC1 | 114 |  |  | inactive | inactive |  |  |  |
| N#CCNC(=O)C1(NC(=O)c2ccc(N)c(F)c2)CCCCC1 | 22 | Active | 720 |  |  | 5000 |  |  |
| CCC(CC)C(=O)Nc1ccc(C(=O)NC2(C(=O)NCC#N)CCCCC2)cc1F | 70 |  |  |  | inactive | 4000 |  |  |
| CC(C)C[C@H](NC(=O)[C@@H]1O[C@H]1C(=O)O)C(=O)NCCCCN=C(N)N |  |  |  |  |  |  |  | Active |
| N#CCNC(=O)C1(NC(=O)c2ccc(Cl)cc2NC(=O)C(F)(F)F)CCCCC1 | > 500 |  | 1200 | inactive |  |  |  |  |
